Assay results published in ChEMBL document CHEMBL1143810, “Synthesis and antimalarial evaluation of a series of piperazinyl flavones” (Bioorg Med Chem Lett, 2007).

How the values were obtained:
[1] = test system: Plasmodium falciparum; assay: Antiplasmodial activity against Plasmodium falciparum D6; type: functional, organism-based
[2] = test system: MRC5; assay: Cytotoxicity against MRC5 cells; type: cell-based, Homo sapiens; details: for IC50: Homo sapiens, MRC5
Summary of the method: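 MRC5 cells were cultured for 5 days in the presence of drug, with viability read by colorimetric MTT. IC50 was taken from the concentration–response curve and is the mean of three independent experiments.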

[3] = test system: Plasmodium falciparum; assay: Antiplasmodial activity against Plasmodium falciparum FcB1; type: functional, organism-based
Summary of the method: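 P. falciparum FcB1 (chloroquine-resistant) was kept in continuous culture in human erythrocytes. Growth inhibition was read by [³H]hypoxanthine incorporation. IC50 was taken from the drug concentration–response curve and is the mean of three independent experiments.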

[4] = Selectivity index, ratio of IC50 for MRC5 cells to IC50 for Plasmodium falciparum FcB1; type: functional
Summary of the method: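 Ratio of MRC5 IC50 to P. falciparum FcB1 IC50. MRC5 IC50 came from a 5-day drug exposure read by MTT. Parasite IC50 came from [³H]hypoxanthine incorporation in erythrocyte cultures. Both were taken from concentration–response curves as means of three independent experiments.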

[5] = test system: Plasmodium falciparum; assay: Antiplasmodial activity against chloroquine-resistant Plasmodium falciparum K1; type: functional, organism-based
Summary of the method: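 Parasites kept in continuous culture on human erythrocytes; growth measured by [3H]hypoxanthine incorporation. IC50 taken from the drug concentration–response curve, mean of three independent experiments.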

[6] = test system: Plasmodium falciparum; assay: In vitro antiplasmodial activity against Plasmodium falciparum Thai
[7] = test system: Plasmodium yoelii; assay: Antiplasmodial activity as reduced parasitaemia against Plasmodium yoelii N67 infected Swiss mice (Mus musculus) at 50 mg/kg peroral dose; type: functional; details: route oral
Summary of the method: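 Peters 4-day suppressive test in mice infected with P. yoelii nigeriensis N67. Compound was given orally (0.5 ml) daily from day 0, at 10 or 50 mg/kg as per line. Groups had five mice, with a vehicle-only untreated group. Day-4 parasitemia was counted on Diff Quick-stained blood smears. % inhibition was calculated against untreated mice.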

[8] = test system: Plasmodium yoelii; assay: Antiplasmodial activity as reduced parasitaemia against Plasmodium yoelii N67 infected Swiss mice (Mus musculus) at 10 mg/kg peroral dose; type: functional; details: route oral
Summary of the method: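 4-day suppressive test in P. yoelii nigeriensis N67-infected mice, five per group. Dosing oral, once daily from day 0, 0.5 ml/mouse. Untreated group received vehicle only. Parasitemia read on day 4 from Diff Quick-stained blood smears. Percent inhibition calculated against untreated mice. Deaths counted at day 14.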

| Compound | IC50 [1] [µM] | IC50 [2] [µM] | IC50 [3] [nM] | Ratio IC50 [4] | also measured |
| --- | --- | --- | --- | --- | --- |
| CCOC(=O)COc1cc(-c2cc(=O)c3c(O)cc(OCC(=O)N4CCN(Cc5cccc(OC)c5OC)CC4)cc3o2)ccc1OC | 2.4 |  |  |  |  |
| COc1ccc(-c2cc(=O)c3c(O)cc(OCC(=O)N4CCN(Cc5ccc(OC)c(OC)c5OC)CC4)cc3o2)cc1OC1CCCC1 |  | > 150 | 2800 | >53 |  |
| CCOC(=O)COc1cc(-c2cc(=O)c3c(O)cc(OCC(=O)N4CCN(Cc5c(OC)cc(OC)cc5OC)CC4)cc3o2)ccc1OC |  | 9.5 | 1900 | 5 |  |
| CCOC(=O)COc1cc(-c2cc(=O)c3c(O)cc(OCC(=O)N4CCN(Cc5ccccc5)CC4)cc3o2)ccc1OC | 9.5 |  |  |  |  |
| CCOC(=O)COc1cc(-c2cc(=O)c3c(O)cc(OCC(=O)N4CCN(C)CC4)cc3o2)ccc1OC |  |  | 26000 |  |  |
| CCCCCCOc1cc(-c2cc(=O)c3c(O)cc(OCC(=O)N4CCN(Cc5ccc(OC)c(OC)c5OC)CC4)cc3o2)ccc1OC |  |  | 3900 |  |  |
| COc1ccc(-c2cc(=O)c3c(O)cc(OCC(=O)N4CCN(Cc5ccc(OC)c(OC)c5OC)CC4)cc3o2)cc1OCC(=O)N1CCN(Cc2ccc(OC)c(OC)c2OC)CC1 | 0.18 | 1 |  |  |  |
| COc1ccc(CN2CCN(C(=O)COc3cc(O)c4c(=O)cc(-c5ccccc5)oc4c3)CC2)c(OC)c1OC |  |  | 14000 |  |  |
| CCOC(=O)COc1cc(OCC(=O)N2CCN(Cc3ccc(OC)c(OC)c3OC)CC2)c2c(=O)cc(-c3ccc(OC)c(OCC(=O)OCC)c3)oc2c1 | 5.4 |  |  |  |  |
| CCOC(=O)COc1cc(-c2cc(=O)c3c(O)cc(OCC(=O)N4CCN(Cc5ccc(Cl)cc5)CC4)cc3o2)ccc1OC | 6 |  |  |  |  |
| CCN(CC)CCCC(C)Nc1ccnc2cc(Cl)ccc12 (stereo unspecified) [CHLOROQUINE] |  |  |  |  | Activity ([2]; human, mrc5): Active |
| CCOC(=O)COc1cc(-c2cc(=O)c3c(O)cc(OCC(=O)N4CCN(Cc5ccc(OCc6ccccc6)c(OC)c5OC)CC4)cc3o2)ccc1OC |  | 10 | 2800 | 3.6 |  |
| CCOC(=O)COc1cc(-c2cc(=O)c3c(O)cc(OCC(=O)N4CCN(Cc5ccc(O)c(OC)c5OC)CC4)cc3o2)ccc1OC |  | 10 | 600 | 16.7 | IC50 [5]: 400 nM; IC50 [6]: 1200 nM |
| CCOC(=O)COc1cc(-c2cc(=O)c3c(O)cc(OCC(=O)N4CCN(Cc5ccc(OC)c(OC)c5)CC4)cc3o2)ccc1OC | 4.7 |  |  |  |  |
| CCOC(=O)COc1cc(-c2cc(=O)c3c(O)cc(OCC(=O)N4CCN(Cc5cc(OC)c(OC)c(OC)c5)CC4)cc3o2)ccc1OC | 4 |  |  |  |  |
| CCOC(=O)COc1cc(-c2cc(=O)c3c(O)cc(OCC(=O)N4CCN(Cc5ccc(OC)c(OC)c5OC)CC4)cc3o2)ccc1OC | 0.5 | > 70 | 1000 | >140 | IC50 [5]: 13000 nM; inhibition in vivo at 50 mg/kg [7]: 43.1%; inhibition in vivo at 10 mg/kg [8]: 27.1%; IC50 [6]: 13000 nM |
| CCOC(=O)COc1cc(O)c2c(=O)cc(-c3ccc(OC)c(OCC(=O)N4CCN(Cc5ccc(OC)c(OC)c5OC)CC4)c3)oc2c1 | 6.2 |  |  |  |  |
| CCOC(=O)COc1cc(-c2cc(=O)c3c(O)cc(OCCN4CCN(Cc5ccc(OC)c(OC)c5OC)CC4)cc3o2)ccc1OC |  | 18 | 4300 | 4.2 |  |
| CCOC(=O)COc1cc(-c2cc(=O)c3c(O)cc(OCC(=O)N4CC[N+]([O-])(Cc5ccc(OC)c(OC)c5OC)CC4)cc3o2)ccc1OC |  |  | 19000 |  |  |
| COc1ccc(CN2CCN(C(=O)COc3ccc4c(=O)cc(-c5ccccc5)oc4c3)CC2)c(OC)c1OC |  |  | 13000 |  |  |
| COc1ccc(-c2cc(=O)c3c(O)cc(OCC(=O)N4CCN(Cc5ccc(OC)c(OC)c5OC)CC4)cc3o2)cc1OCC(=O)OC(C)(C)C |  | > 140 | 1700 | >82 | IC50 [5]: 1400 nM; IC50 [6]: 1500 nM |
| COc1ccc(CN2CCN(C(=O)COc3ccc4c(=O)cc(-c5cc(C(C)(C)C)c(O)c(C(C)(C)C)c5)oc4c3)CC2)c(OC)c1OC |  | > 150 | 1200 | >125 | IC50 [5]: 400 nM; inhibition in vivo at 50 mg/kg [7]: 38.5%; inhibition in vivo at 10 mg/kg [8]: 24.1%; IC50 [6]: 900 nM |
| CCOC(=O)COc1cc(-c2cc(=O)c3c(O)cc(OCC(=O)N4CCN(C(=O)OC(C)(C)C)CC4)cc3o2)ccc1OC |  | 3.8 | 1800 | 2.1 |  |
| CCOC(=O)COc1cc(-c2cc(=O)c3c(O)cc(OCC(=O)N4CCN(Cc5ccc(OC)cc5OC)CC4)cc3o2)ccc1OC |  | 5.6 | 1700 | 3.3 |  |
| CCOC(=O)COc1cc(-c2cc(=O)c3c(O)cc(OCC(=O)N4CCN(Cc5ccc(OC)cc5)CC4)cc3o2)ccc1OC |  |  | 8900 |  |  |
| COc1ccc(-c2cc(=O)c3c(O)cc(OCC(=O)N4CCN(Cc5ccc(OC)c(OC)c5OC)CC4)cc3o2)cc1O | 5.3 |  |  |  |  |
| CCOC(=O)COc1cc(-c2cc(=O)c3c(O)cc(OCC(=O)N4CC[N+](C)(Cc5ccc(OC)c(OC)c5OC)CC4)cc3o2)ccc1OC |  |  | 41000 |  |  |
